PTEN del growth: growth suppressors of cells with PTEN tumor suppressor deletion | viability, % at 10 µM | 140,000 compounds, 1.2% hits | HCT116 PTEN-null viability, CellTiter-Glo, 60 h; stronger effect = lower value | AID 827;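 active = viability at or below a set limit, 4 SD under the median of all tested compounds, cut at about 3.7% in these data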;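 note: PTEN knockout HCT116 line with beta catenin targeted HCT116 as companion control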
Lung fibro prol: blocks proliferation of human lung fibroblasts; viability, % at 10 µM; LL 47 human lung fibroblast viability, ATP luminescence; stronger effect = lower value; 85,000 compounds, 1.1% hits;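 active = viability at or below 50% in the single dose screen; inactive = viability above 50%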;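 note: compound exposure lasted 72 h before the ATP readout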
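Material: Human LL 47 lung fibroblast cells | Input: 1,150 cells/well | Buffer or medium: IMEM plus 15% FBS | Compound dosing: 0.1% DMSO in all compound wells | Times: Overnight cell rest, 72 h compound treatment at 37 °C | Signal: CellTiter-Glo luminescence measuring cellular ATP | Measure: % viability versus median cells-only luminescence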
HUVEC inhibit: human endothelial cell proliferation inhibition; 86,000 compounds, 1.1% hits; viability, % at 10 µM (by protocol); HUVEC proliferation, CellTiter-Glo luminescence, 72 h; stronger effect = lower value;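 active = viability at or below 30%; inactive = viability above 30%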
H69AR inhibit: blocks growth of human H69AR lung tumor cells. H69AR lung tumor viability, ATP luminescence, 72 h; stronger effect = lower value. viability, % at 10 µM. 85,000 compounds, 6% hits. AID 598;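 active = viability at or below 40%; inactive = viability above 40%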;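 note: multidrug resistant small cell line overexpressing MRP-1 efflux transporter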
HCT116 bCat-KO: beta-catenin-lacking colon tumor cell growth suppression. 140,000 compounds, 1.5% hits. viability, % at 10 µM. HCT116 beta-catenin knockout viability, CellTiter-Glo, 60 h; stronger effect = lower value. AID 818;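 active = viability at or under a set limit, the compound median less 4 SD, cut at about 6% in these data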
Hits are given with their value; i = inactive; nt = no result given. The sample as a whole holds a higher share of hits than the screen did.

SMILES | PTEN del growth | Lung fibro prol | HUVEC inhibit | H69AR inhibit | HCT116 bCat-KO
CCOC(=O)c1c(NC(C)=O)sc2c1CCC(C=NCCCN(CC)CC)=C2Sc1ccccc1 | nt | i | 3.2 | 0.7 | nt
Cc1nn(-c2ccccc2)c(Cl)c1C1C(C#N)=C(N)OC2=C1C(=O)CC(C)(C)C2 (stereo not given) | i | i | i | 8.8 | i
Cc1ccc(C2Nc3ccccc3C(=O)N2Cc2ccco2)cc1 (stereo not given) | i | i | i | 29.8 | i
COc1ccc(NC(=O)c2cc(-c3ccccc3)oc2C)cc1 | i | nt | nt | nt | i
Cc1cc(C(=O)NCCN2CCN(c3cccc(Cl)c3)CC2)n(-c2ccccc2)n1 | i | i | i | 29 | i
CC(C)(C)NC(=O)CN(C(=O)Cn1nnc(-c2ccc(Cl)cc2)n1)C1CCN(Cc2ccccc2)CC1 | i | i | i | i | 1.6
ClC(Cl)(c1nnnn1-c1ccccc1)c1nnnn1-c1ccccc1 | 1.9 | nt | nt | nt | 1.3
O=C(Oc1cccc2cccnc12)c1cccc(N2C(=O)C3C4CCC(C4)C3C2=O)c1 (stereo not given) | 2.1 | nt | nt | nt | 4.5
O=C(NCC1CCCO1)c1ccccc1 (stereo not given) | i | i | i | i | i
COC(=O)c1c(C)n(-c2ccc(OC)cc2)c2ccc(O)cc12 | i | i | 17.8 | 18.5 | i
CCOc1ccccc1C(=O)NC(C)c1ccc2c(c1)OCO2 (stereo not given) | i | i | i | 23.7 | i
COc1ccc(NS(=O)(=O)c2cc(OC)ccc2NC(=O)c2cc(C)oc2C)cc1 | i | i | i | 21.4 | i
N#Cc1ccc(C(=O)Nc2cccc3ncccc23)c(F)c1 | i | nt | nt | nt | i
CC(C)(C)CC(C)(C)NCC(O)COc1c(F)cc(Br)cc1F (stereo not given) | i | i | i | 9.7 | i
N#Cc1ccc(-c2ccco2)nc1SCC(=O)c1ccc(Cl)cc1 | i | i | i | 6.2 | i
CCOc1c(OC)cccc1C1CC(=O)Nc2cc(OC)c(OC)cc21 (stereo not given) | i | nt | nt | nt | i
O=[N+]([O-])c1ccc(/C=N/NC(=S)Nc2ccccc2)o1 | i | nt | nt | nt | i
CCOC(=O)c1ccc(NC(=O)C(C)N2C(=O)c3ccccc3C2=O)cc1 (stereo not given) | i | i | i | i | i
Cc1c(CC(C)C)nc(N)c(C#N)c1-c1ccccc1 | i | i | i | 24.2 | i
CCOC(=O)c1c(NC(=O)CN2C(=O)NC(C)(c3ccc(OC(F)F)cc3)C2=O)sc(C)c1C (stereo not given) | i | nt | nt | nt | i
CCOc1ccccc1C1CC(=O)Nc2cc3c(cc21)OCO3 (stereo not given) | i | nt | nt | nt | i
Cc1ccnc(NC(=O)/C=C/c2cccs2)c1 | i | nt | nt | nt | i
COc1ccccc1-c1cc(-c2ccccc2)nc(SC(C(N)=O)c2ccccc2)c1C#N (stereo not given) | 3.5 | nt | nt | nt | i
O=C(Nc1ccc2c(c1)OCCO2)c1ccc(Cl)c([N+](=O)[O-])c1 | i | nt | nt | nt | i
OC1(c2cccc(C(F)(F)F)c2)CCN(c2ncnc3c2[nH]c2ccc(F)cc23)CC1 | 2.6 | i | 6.4 | 2.4 | i
SMILES | PTEN del growth | Lung fibro prol | HUVEC inhibit | H69AR inhibit | HCT116 bCat-KO
COc1ccc(NS(=O)(=O)c2cc(C)ccc2C)cc1 | i | i | i | 13.5 | i
O=C(NC(=S)NC(c1ccccc1)c1ccncc1)c1ccccc1 (stereo not given) | i | nt | nt | nt | i
O=C(COC(=O)C1(c2ccc(F)cc2)CCCC1)N1CCN(C(=O)c2ccco2)CC1 | i | i | i | i | i
COc1cccc(N/C(SC)=C(/C#N)C(N)=O)c1 | i | i | i | 28 | i
CCc1nnc(NC(=O)CSc2nnc3c(C)cc4c(C)ccc(C)c4n23)s1 | i | nt | nt | nt | i
Cc1cc2c(ccc3c2no[n+]3[O-])nn1 | i | i | i | 37 | i
C/C(=N\NC(=S)NCCc1ccccc1)c1cccs1 | i | nt | nt | nt | i
O=C(NCc1ccco1)Nc1ccc(Br)cc1 | i | i | i | i | i
CC(C)Oc1ccccc1C1CC(=O)Nc2cc3c(cc21)OCCO3 (stereo not given) | i | i | i | 27 | i
CCN(CC)S(=O)(=O)c1cccc(-c2nnc(SCCCC(=O)c3ccc(F)cc3)o2)c1 | i | i | i | 37.5 | i
COc1ccc(NC(=O)CN(C2CCCCC2)S(C)(=O)=O)cc1OC | i | i | i | i | i
O=C(C1CCN(S(=O)(=O)N2CCC3(CC2)OCCO3)CC1)N1CCCCC1 | i | nt | nt | nt | i
COc1ccccc1Cn1c2nc3ccccc3nc2c2c(=O)n(CC(C)C)cnc21 | nt | i | i | i | nt
N#Cc1c(/N=C/c2ccco2)oc(-c2ccccc2)c1-c1ccccc1 | i | i | i | i | i
Cc1noc(C)c1COc1cccc(C(=O)OCC(=O)N2CC(=O)Nc3ccccc32)c1 | i | i | i | 22 | i
Cc1ccccc1-n1c(SCC(=O)c2c(N)n(C)c(=O)n(C)c2=O)nc2sc3c(c2c1=O)CCCC3 | i | nt | nt | nt | i
COc1ccc2cc(C(c3nnnn3Cc3ccc(F)cc3)N3CCCCCC3)c(=O)[nH]c2c1 (stereo not given) | i | i | i | 36.9 | i
COCCn1nnnc1C(C(C)C)N(Cc1ccccc1)Cc1cc2cc(OC)ccc2[nH]c1=O (stereo not given) | i | i | i | 4.8 | i
COC(=O)c1ccccc1NC(=O)COC(C)=O | i | nt | i | 6.0 | i
COc1ccc(-c2nnc(CSc3nc4ccccc4c(=O)n3C)o2)cc1OC | i | i | i | i | i
COc1ccc(-n2nnnc2SCC#CCO)cc1 | i | i | i | 18 | i
Cc1ccc(-c2nn3c(C)nnc3s2)cc1NCc1c(F)cccc1Cl | i | i | i | 28.4 | i
Cc1ccc(NC2=CC(=O)C(=O)c3ccccc32)cc1 | 0.6 | 7.3 | 6.5 | 3.4 | 1.2
COC(=O)c1ccc(NC(=O)CN(C2CCCCC2)S(C)(=O)=O)cc1 | i | i | i | 37.9 | i
[O-][n+]1onc2c3ccnnc3ccc21 | i | i | i | 38 | i
SMILES | PTEN del growth | Lung fibro prol | HUVEC inhibit | H69AR inhibit | HCT116 bCat-KO
C/C(Cl)=C\Cn1c(N2CCCCCC2)nc2c1c(=O)n(C)c(=O)n2C | i | i | i | i | i
Cc1cc(O)c(-c2cc(C(=O)Nc3ccc(S(=O)(=O)N4CCOCC4)cc3)[nH]n2)cc1C | i | 49 | i | 33 | i
COCCn1c(SCC(=O)NCc2ccc3c(c2)OCO3)nnc1-c1c[nH]c2ccccc12 | i | i | i | i | i
COc1cc(/C=N/NC(=O)c2ccc(O)cc2)ccc1Oc1ccc([N+](=O)[O-])cn1 | i | nt | nt | nt | i
COc1ccccc1C1CC(=O)Nc2cc3c(cc21)OCCO3 (stereo not given) | i | i | i | 22 | i
O=C(c1ccco1)c1nnn(Cc2ccccc2)c1-c1ccccc1 | i | i | i | i | i
OC(CNCc1ccco1)Cn1c2ccc(Br)cc2c2cc(Br)ccc21 (stereo not given) | 1.7 | nt | nt | nt | 2.1
COc1ccccc1N1CCN(c2nc3c(C)cccn3c(=O)c2C=O)CC1 | i | nt | nt | nt | i
CCCn1nnnc1SCC(=O)NCc1ccc2c(c1)OCO2 | i | i | i | i | i

Screens deposited in PubChem by SRMLSC.
